The record followed here is ChEMBL document CHEMBL1124409, “Preparation and biodistribution of 1-[2-(3-[125I]iodo-4-aminophenyl)ethyl]-4-[3-(trifluoromethyl) phenyl]piperazine and 1-[2-(3-[125I]iodo-4-azidophenyl)ethyl]-4-[3-(trifluoromethyl)phenyl] piperazine” (J Med Chem, 1989).

Data set [1] concerns Rattus norvegicus. The experiment in a line: Ratio of biodistribution of the radio labelled compound (azido-[125I]-IPAPP) in rat brain to rat blood after 15 min of intravenous injection. Format: ADME, organism-based.
The subject of data set [2] is Rattus norvegicus. Put plainly: Ratio of biodistribution of the radio labelled compound (azido-[125I]-IPAPP) in rat brain to rat blood after 2 min of intravenous injection. Format: ADME, organism-based.
Data set [3] concerns Rattus norvegicus. Put plainly: Biodistribution of the radio labelled compound (azido-[125I]-IPAPP) in rat brain after 2 min of intravenous injection. Conditions: in vivo. Format: ADME, organism-based. In short, it runs like this:
(§1)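 Rats received the radioligand in 0.2 mL saline into the femoral vein under ether anesthesia. They were killed by cardiac excision at set times post-injection. Organs were removed and gamma-counted at about 50% efficiency. % dose/organ was calculated against diluted aliquots of the injected material. Values are the average of three rats.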

The test system of data set [4] is Rattus norvegicus. The experiment in a line: Biodistribution of the radio labelled compound (azido-[125I]-IPAPP) in rat liver after 15 min of intravenous injection. Conditions: in vivo. Format: ADME, organism-based. In short, it runs like this:
as §1

In data set [5] the test system is Rattus norvegicus. The experiment in a line: Biodistribution of the radio labelled compound (azido-[125I]-IPAPP) in rat lungs after 30 min of intravenous injection. Format: ADME, organism-based, Lung. To be noted: in vivo, 0.5 h. In short, it runs like this:
as §1

The test system of data set [6] is Rattus norvegicus. Put plainly: Biodistribution of the radio labelled compound (azido-[125I]-IPAPP) in rat muscle after 2 min of intravenous injection. It counts as ADME, organism-based, Muscle tissue. Conditions: in vivo. The essentials:
as §1

In data set [7] the test system is Rattus norvegicus. Put plainly: Biodistribution of the radio labelled compound (azido-[125I]-IPAPP) in rat heart after 30 min of intravenous injection. Format: ADME, organism-based. To be noted: in vivo, 0.5 h. The essentials: as §1
The test system of data set [8] is Rattus norvegicus. The experiment in a line: Biodistribution of the radio labelled compound (azido-[125I]-IPAPP) in rat heart after 2 min of intravenous injection. It counts as ADME, organism-based. Conditions: in vivo. In short, it runs like this: as §1
In data set [9] the test system is Rattus norvegicus. The experiment in a line: Biodistribution of the radio labelled compound (azido-[125I]-IPAPP) in rat brain after 15 min of intravenous injection. Format: ADME, organism-based. Conditions: in vivo. The essentials: as §1
Data set [10] has as its system Rattus norvegicus. Put plainly: Biodistribution of the radio labelled compound (azido-[125I]-IPAPP) in rat lungs after 15 min of intravenous injection. It counts as ADME, organism-based, Lung. Conditions: in vivo. The essentials: as §1
The subject of data set [11] is Rattus norvegicus. Put plainly: Biodistribution of the radio labelled compound (azido-[125I]-IPAPP) in rat liver after 30 min of intravenous injection. Format: ADME, organism-based. To be noted: in vivo, 0.5 h. In short, it runs like this:
as §1

In data set [12] the test system is Rattus norvegicus. Put plainly: Biodistribution of the radio labelled compound (azido-[125I]-IPAPP) in rat liver after 2 min of intravenous injection. To be noted: in vivo. It counts as ADME, organism-based. In short, it runs like this: as §1
Data set [13] deals with Rattus norvegicus. Put plainly: Biodistribution of the radio labelled compound (azido-[125I]-IPAPP) in rat muscle after 30 min of intravenous injection. It counts as ADME, organism-based, Muscle tissue. Conditions: in vivo, 0.5 h. The essentials: as §1
For data set [14], the system named is Rattus norvegicus. The experiment in a line: Biodistribution of the radio labelled compound (azido-[125I]-IPAPP) in rat muscle after 15 min of intravenous injection. Conditions: in vivo. It counts as ADME, organism-based, Muscle tissue. The essentials:
as §1

In data set [15] the test system is Rattus norvegicus. The experiment in a line: Biodistribution of the radio labelled compound (azido-[125I]-IPAPP) in rat heart after 15 min of intravenous injection. It counts as ADME, organism-based. Conditions: in vivo. In short, it runs like this: as §1
Data set [16] relates to Rattus norvegicus. The experiment in a line: Biodistribution of the radio labelled compound (azido-[125I]-IPAPP) in rat blood after 15 min of intravenous injection. Format: ADME, organism-based. To be noted: in vivo. In short, it runs like this:
as §1

Data set [17] relates to Rattus norvegicus. Put plainly: Biodistribution of the radio labelled compound (azido-[125I]-IPAPP) in rat brain after 30 min of intravenous injection. Format: ADME, organism-based. Conditions: in vivo, 0.5 h. In short, it runs like this: as §1
The subject of data set [18] is Rattus norvegicus. Put plainly: Biodistribution of the radio labelled compound (azido-[125I]-IPAPP) in rat blood after 2 min of intravenous injection. Format: ADME, organism-based. Conditions: in vivo. In short, it runs like this: as §1
Data set [19] relates to Rattus norvegicus. Put plainly: Biodistribution of the radio labelled compound (azido-[125I]-IPAPP) in rat blood after 30 min of intravenous injection. Format: ADME, organism-based. To be noted: in vivo, 0.5 h. In short, it runs like this: as §1
In data set [20] the test system is Rattus norvegicus. Put plainly: Biodistribution of the radio labelled compound (azido-[125I]-IPAPP) in rat lungs after 2 min of intravenous injection. Format: ADME, organism-based, Lung. To be noted: in vivo. The essentials: as §1
Data set [21] concerns Rattus norvegicus. The experiment in a line: Ratio of biodistribution of the radio labelled compound (azido-[125I]-IPAPP) in rat brain to rat blood after 30 min of intravenous injection. It counts as ADME, organism-based. To be noted: 0.5 h.
Data set [22] deals with Rattus norvegicus. The experiment in a line: Ratio of biodistribution of the radio labelled compound ([125I]IPAPP) in rat brain to rat blood after 15 min of intravenous injection. Format: ADME, organism-based. In short, it runs like this: (§2)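 Rats, three per time point, received the radioligand in 0.2 mL saline into the femoral vein under ether anesthesia. They were killed by cardiac excision at 2, 15 or 30 min. Brain and blood were removed and gamma-counted at about 50% efficiency. Percent dose per organ was taken as tissue counts divided by diluted aliquots of the injected material.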

Data set [23] concerns Rattus norvegicus. The experiment in a line: Ratio of biodistribution of the radio labelled compound ([125I]IPAPP) in rat brain to rat blood after 30 min of intravenous injection. It counts as ADME, organism-based. To be noted: 0.5 h. In short, it runs like this:
as §2

The test system of data set [24] is Rattus norvegicus. Put plainly: Ratio of biodistribution of the radio labelled compound ([125I]IPAPP) in rat brain to rat blood after 2 min of intravenous injection. Format: ADME, organism-based. In short, it runs like this:
as §2

As to `[N-]=[N+]=Nc1ccc(CCN2CCN(c3cccc(C(F)(F)F)c3)CC2)cc1I`, the results for the Ratio in [1], in data set [2] and in data set [21] were 1.99, 0.499 and 2.53, respectively. Besides, the Dose/organ in [3] is 0.503%; in [4] it was 34.3%; in data set [5], 1.73%; in data set [6], 11.8%; in data set [7] it was 0.372%; in [8] it was 1.4%. Besides, the Dose/organ turned out to be 0.667% in [9]; 2.15% in data set [10]; 28.5% in data set [11]; 32.5% in data set [12]; 14.4% in data set [13]; 16.6% in data set [14]. The Dose/organ in data set [15] stood at 0.548%; in data set [16], 3.21%; in data set [17] it was 0.75%; in data set [18], 9.74%; in [19], 2.76%; in data set [20], 6.5%.

For the compound `Nc1ccc(CCN2CCN(c3cccc(C(F)(F)F)c3)CC2)cc1I`, the Dose/organ is given as 1.68% in [3]; 19.4% in data set [4]; 4.16% in data set [5]; 6.51% in data set [6]; 0.262% in [7]; 2.34% in [8]. Further, the Dose/organ is recorded as 0.91% in [9]; 3.15% in data set [10]; 18.9% in [11]; 13.1% in data set [12]; 11.8% in [13]; 13.6% in [14]. The Dose/organ in [15] came out at 0.309%; in data set [16] it was 2.23%; in [17], 0.935%; in data set [18] it was 6.99%; in [19], 1.96%; in [20] it was 14.2%. For the same compound, the Ratio came out at 4.92 in [22], 4.76 in data set [23] and 2.63 in [24].
